Sampled rows, rich in hits. Any-hit rate of the full collection: about 4.3%.
FLuc inh counter: counter-screen for luciferase assay inhibitors: firefly luciferase inhibition | P08659 | ATPLite firefly luciferase biochemical luminescence, 10 min | inhibition, % at 10 µM | 200,000 compounds, 1.5% hits | AID 1006;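 active = inhibition above about 50% when tested at 10 µM, limit read from the data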
Target sequence (P08659 whole entry, looked up): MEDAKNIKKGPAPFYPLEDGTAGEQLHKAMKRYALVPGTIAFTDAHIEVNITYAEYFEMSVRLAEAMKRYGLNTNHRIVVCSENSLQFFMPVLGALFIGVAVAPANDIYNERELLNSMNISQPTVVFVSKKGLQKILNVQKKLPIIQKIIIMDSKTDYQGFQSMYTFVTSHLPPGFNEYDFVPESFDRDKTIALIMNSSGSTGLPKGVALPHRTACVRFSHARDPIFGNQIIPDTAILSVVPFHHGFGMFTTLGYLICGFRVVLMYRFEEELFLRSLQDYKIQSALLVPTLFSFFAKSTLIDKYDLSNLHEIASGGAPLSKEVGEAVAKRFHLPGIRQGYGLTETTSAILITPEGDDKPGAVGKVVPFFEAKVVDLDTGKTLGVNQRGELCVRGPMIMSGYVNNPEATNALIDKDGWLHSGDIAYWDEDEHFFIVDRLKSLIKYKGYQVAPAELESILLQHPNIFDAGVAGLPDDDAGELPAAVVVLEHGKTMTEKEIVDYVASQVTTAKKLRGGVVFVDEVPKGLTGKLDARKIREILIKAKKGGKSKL
STAT1 activator: increases IFN-gamma driven STAT1 reporter signal; AID 932; 200,000 compounds, 2.6% hits; NIH 3T3 STAT1-luciferase reporter, luminescence; 100% = IFN-gamma alone, no compound; activation (% of control), % at 5.5 µM;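 active = activation above the screen-wide mean activation plus 3 SD, cut at about 130% in these data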
APP 5'UTR act: activates APP 5'UTR luciferase reporter. SH-SY5Y APP 5'UTR luciferase reporter, luminescence; zero percent = DMSO vehicle wells. activation, % at 2 µM. 190,000 compounds, 1% hits. AID 1276;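 active = activation above a set limit, based on mean plus 3 SD of controls, cut at about 140% in these data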
FLuc act counter: affects firefly luciferase, flagging false hits in luciferase stimulation screens; ATPlite luciferase biochemical, luminescence, 10 min; 0 = ATP-free wells, 1 = DMSO control; activation factor at 10 µM; 200,000 tested, under 10 active; AID 1027;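 active = luciferase activation factor, scaled between plate controls, of at least 2 with compound at 10 µM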
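System: Luciferase/luciferin detection reagent, cell-free biochemical luciferase assay | Medium: PBS buffer for ATP | Dosing: Test compounds dosed from 2 mM stocks in 100% DMSO | Timing: 10 min at ambient temperature | Signal: Luminescence measurement of luciferase light output | Evaluation: Luciferase activation, seen as luminescence increase over controls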
SDO1 yeast rescue: compounds rescuing growth of sdo1-depleted yeast, bone marrow failure model; S. cerevisiae sdo1-depleted JHY4D growth rescue, OD600 30 h; stronger effect = higher value; pdr5 snq2 efflux-pump mutant strain; z-score at 10 µM; 140,000 compounds, 0.21% hits; AID 817;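 active = z-score above 3 at both the 24 hr and the 30 hr optical density reads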
NF-kB expr up: compounds increasing NF-kB expression in human neuronal cells; NF-kB reporter expression; stronger effect = higher value; fold change at 12.5 µM; 190,000 compounds, 1.6% hits; AID 1239; in the data active = fold change above about 3.3
Large screens that a line does not name were inactive.

COc1ccc2cc3c(N)c(C(=O)NCc4ccco4)sc3nc2c1	STAT1 activator 137
O=C1Cn2c(nc3ccccc32)N1c1cccc(C(F)(F)F)c1	none
COc1ccc(NC(=O)Nc2ccc(N(C)C)cc2)cc1	STAT1 activator 137
COc1cc(OC)cc(C(=O)N[C@H](C(=O)Nc2cc(C)cc(C)c2)C(C)C)c1	none (no result: SDO1 yeast rescue)
CCOC(=O)C1(Cc2ccccc2)CCCN(Cc2ccc(OCC)c(CO)c2)C1 (configuration not stated)	none (no result: SDO1 yeast rescue)
COc1cc2c(=O)n(CCCN3CCOCC3)c(=S)[nH]c2c(OC)c1OC	none
Fc1ccccc1-c1ccc(/C=N/Nc2nc3ccccc3[nH]2)o1	FLuc inh counter 93
O=P(O)(c1ccc(Cl)cc1)c1ccc(Cl)cc1	none
O=[N+]([O-])c1cccnc1N1CCCCC1	none
CS(=O)(=O)N1CCc2cc(C(=O)N3CCCC3)ccc21	none (no result: SDO1 yeast rescue)
Cc1cc(NC(=O)c2cccc(F)c2)ncc1NC(=O)c1ccco1	APP 5'UTR act 140, NF-kB expr up 3.6
CS(=O)(=O)N1CCc2cc(NC(=O)c3ccc(Cl)cc3Cl)ccc21	STAT1 activator 129.4 (no result: SDO1 yeast rescue)
Cc1ccc2nc3ccc(N4CCCCCCC4)nn3c(=O)c2c1	FLuc inh counter 62.3, STAT1 activator 143.6
Cc1ccc(C(=O)Nc2nc3ccccc3c(=O)s2)cc1	FLuc inh counter 79.6
O=C1NC(Cc2ccccc2)C(=O)N1CC(=O)N1CCCc2ccccc21 (configuration not stated)	none (no result: SDO1 yeast rescue)
O=C(O)/C=C/c1ccc2ccccc2n1	none
COC(=O)c1ccccc1NC(=O)CNC(=O)c1ccc(OC)cc1	none (no result: SDO1 yeast rescue)
CC(C)(C)NC(=O)NC(=O)COC(=O)C1=COCCO1	none
N/C(=N\c1nc2c(c(=O)[nH]1)CCC2)Nc1ccccc1C(F)(F)F	none
COc1ccc(C(=O)NCCC2=CCCCC2)cc1OC	none
c1ccc(COc2ccc(OCCCn3cncn3)cc2)cc1	APP 5'UTR act 136.4, NF-kB expr up 5.29
CN(C)C(=O)CCc1nc(-c2ccc(C(C)(C)C)cc2)no1	FLuc inh counter 52
COc1ccc(CNC(=O)c2ccc(C(C)(C)C)cc2)cc1	STAT1 activator 138 (no result: SDO1 yeast rescue)
Cc1nn(-c2ccccc2)c2sc(C(=O)OCN3C(=O)c4ccccc4C3=O)cc12	none (no result: STAT1 activator, APP 5'UTR act, SDO1 yeast rescue, NF-kB expr up)
CCCNC(=O)C(=O)Nc1ccc(N(C)C)cc1	STAT1 activator 137
CCOC(=O)c1sc(=NC(=O)c2cccc(C)c2)n(C)c1C	STAT1 activator 142.5, APP 5'UTR act 161.9, NF-kB expr up 3.49 (no result: SDO1 yeast rescue)
COc1ccc2[nH]c(=O)c(CNc3ccccc3)cc2c1	STAT1 activator 129
COc1ccc(-c2ccc(-c3noc(-c4ccco4)n3)c(OC)n2)cc1	none
COC(=O)c1ccc(OCCn2cnc3ccccc3c2=O)cc1	none
O=C(c1ccco1)N1CCCN(Cc2nc(Cc3ccccc3)no2)CC1	none (no result: SDO1 yeast rescue)
Cc1ccc2c(Cl)c(C(=O)Nc3cccnc3)sc2c1	FLuc inh counter 66.4, APP 5'UTR act 168.6
CCCc1cc(=O)n2[nH]c(-c3ccc(Br)cc3)cc2n1	STAT1 activator 144
COc1ccc2cc(CN(CC3CCCO3)C(=S)Nc3ccccc3)c(=O)[nH]c2c1 (configuration not stated)	none (no result: SDO1 yeast rescue)
Cn1c2ccccc2c2cc(C(=O)NNC(=O)CCl)sc21	STAT1 activator 133 (no result: SDO1 yeast rescue)
NC1=NC(=Nc2ccccc2)c2ccccc21	none
Cc1ccccc1Oc1ccc(Oc2ccccc2C)nn1	STAT1 activator 131
O=S(=O)(Nc1cc(Sc2cccc3cccnc23)c(O)c2ccccc12)c1ccc(F)cc1	STAT1 activator 141
OCCC1CN(Cc2ccc(-n3cccn3)cc2)CCN1Cc1ccccc1 (configuration not stated)	none (no result: SDO1 yeast rescue)
Cc1nc2cc(NC(=O)N3c4ccccc4CC3C)ccc2o1 (configuration not stated)	FLuc inh counter 61.5, STAT1 activator 146.2
COc1ccc(N=Cc2nc(-c3ccccc3)oc2OC(=O)c2ccccc2)cc1	STAT1 activator 132.4
COC(=O)c1ccc(NC(=O)Cc2ccccc2)cc1	STAT1 activator 132
C/C(=N\Nc1nc(N2CCCCC2)nc(N2CCOCC2)n1)c1ccccc1O	none (no result: SDO1 yeast rescue)
CSc1ccc(/C=N/NC(=O)c2ccc(O)cc2)cc1	FLuc inh counter 71.1
Cc1ccc(NC(=O)Nc2cccs2)cc1	FLuc inh counter 64
O=C(Nc1ncc(Cc2cccc(Cl)c2)s1)C1CCCO1 (configuration not stated)	none
COCCNCCCCOc1c(Cl)cc(C)cc1Br	none
COc1ccc(C(=S)Nc2ccc(C)cc2)cc1	STAT1 activator 133
CC1Oc2ccccc2C=C1/C=N/NC(=O)c1ccccc1O (configuration not stated)	FLuc inh counter 78.3
Cc1nc2cc(NCc3nc4ccccc4n3Cc3ccccc3)ccc2n1C	FLuc inh counter 87, STAT1 activator 135
Cn1c(CNc2ccc(Cl)cc2)nc2ccccc21	STAT1 activator 143, APP 5'UTR act 175, NF-kB expr up 3.9
O=C(CN(CC1CCCO1)C(=O)CCC(=O)Nc1nccs1)NCc1ccccc1 (configuration not stated)	none
COc1ccccc1C1Nc2cccc3cccc(c23)N1	none
O=C(/C=C/c1cccs1)c1ccc(Br)cc1	FLuc inh counter 61
CN(C)c1nc(N)nc(-c2nc3ccccc3s2)n1	STAT1 activator 135
COc1ccc(N2CCN(C(=O)CCNS(=O)(=O)c3ccccc3)CC2)cc1	none (no result: SDO1 yeast rescue)
CN(C(=O)C1CCOC1)c1nnc(-c2ccccn2)s1 (configuration not stated)	STAT1 activator 132
CSc1nnc(CNS(=O)(=O)c2ccc(Cl)cc2)n1C	none (no result: SDO1 yeast rescue)
COc1ccc(OC)c(NC(=O)NCc2ccc(F)cc2)c1	none
COc1ccc(C(=O)N/N=C/c2cc3ccccc3[nH]c2=O)cc1	none (no result: SDO1 yeast rescue)
O=C(NCCSc1ccccn1)c1ccc(Cl)cc1Cl	NF-kB expr up 4.5 (no result: SDO1 yeast rescue)
NNc1nc2c(-c3ccc(Cl)cc3)nnn2c2ccccc12	STAT1 activator 135 (no result: SDO1 yeast rescue)
Cc1ccc2nc(-c3sc4nc(C)ccc4c3N)[nH]c2c1	FLuc inh counter 62.0, NF-kB expr up 5.92
COC(=O)[C@@]1(Cc2ccc(F)cc2)[C@H]2c3cc(C(=O)N4CCCC4)n(CCc4c[nH]c5ccc(OC)cc45)c3C[C@H]2CN1C(=O)c1ccccc1	none
CCOc1ccc(/C=C/C(=O)C(C(N)=O)=C2SCCS2)cc1	FLuc inh counter 58.0
CCOC(=O)c1ccccc1NC(=O)c1n[nH]c(=O)c2ccccc12	NF-kB expr up 3.7
Cc1c([N+](=O)[O-])c([N+](=O)[O-])nn1CC(=O)N1CCOCC1	none (no result: SDO1 yeast rescue)
COc1ccc(C)cc1N(CC(=O)N/N=C/c1ccccc1C(=O)O)S(=O)(=O)c1ccccc1	none (no result: SDO1 yeast rescue)

Bioassay records (PubChem BioAssay)
